{"data": "Measurements pooled from the literature", "target": "Dual specificity mitogen-activated protein kinase kinase 1 (MAP2K1, Homo sapiens, UniProt Q02750)", "note": "Protocols differ between the studies behind these lines."}
{"Compound": "Nc1ncc(-c2nc(N3CCOCC3)nc(N3CCOCC3)n2)c(C(F)F)n1", "effect on": "binding", "method": "competition with immobilised ligand", "concentration": "10 µM", "endpoint": "remaining binding", "value": "83%"}
{"Compound": "C#Cc1n[nH]c2c(-c3cn([C@@H](C)c4ccccn4)c(=O)[nH]c3=O)cc(F)cc12", "effect on": "enzyme activity", "mode": "inhibitor", "concentration": "0.1 µM", "endpoint": "inhibition", "value": "12%"}
{"Compound": "Cn1cc(-c2cc(F)cc(N3CCn4c(cc5c4CCCC5)C3=O)c2CO)cc(Nc2ccc(N3CCN(C4COC4)CC3)cn2)c1=O", "effect on": "enzyme activity", "mode": "inhibitor", "concentration": "0.1 µM", "endpoint": "inhibition", "value": "6%"}
{"Compound": "O=c1[nH]c2ccccc2n1C1CCN(Cc2ccc(-c3[nH]c4cc5ncnc5cc4nc3-c3ccccc3)cc2)CC1", "effect on": "cell-free assay", "concentration": "0.5 µM", "endpoint": "remaining signal", "value": "96.8%"}
{"Compound": "Cn1cncc1[C@](O)(COc1ccc(C#N)cc1-c1ccc(OC(F)(F)F)cc1)c1ccc(C#N)cc1", "effect on": "cell-free assay", "method": "competition with immobilised ligand", "concentration": "1 µM", "endpoint": "remaining binding", "value": "100%"}
{"Compound": "C#Cc1n[nH]c2c(-c3cn([C@@H](C)c4ccccc4)c(=O)[nH]c3=O)cc(F)cc12", "effect on": "enzyme activity", "mode": "inhibitor", "concentration": "0.1 µM", "endpoint": "inhibition", "value": "6.6%"}
{"Compound": "COc1ncccc1-c1cnn2ccc(N3CCN(C(=O)OC(C)C)CC3)nc12", "effect on": "binding", "method": "competition with immobilised ligand", "concentration": "1 µM", "endpoint": "remaining binding", "value": "100%"}
{"Compound": "Cn1cc(-c2cccc(N3CCc4c(sc5c4CC(C)(C)C5)C3=O)c2CO)cc(Nc2ccncn2)c1=O", "effect on": "enzyme activity", "mode": "inhibitor", "concentration": "1 µM", "endpoint": "inhibition", "value": "0%"}
{"Compound": "CC(C)(C)c1cc(C=C(C#N)C#N)cc(Br)c1O", "effect on": "enzyme activity", "mode": "inhibitor", "concentration": "0.5 µM", "endpoint": "remaining activity", "value": "90.8%"}
{"Compound": "N#CC1(c2ccccn2)CCN(Cc2cc(C(=O)O)c(=O)n3ccccc23)CC1", "effect on": "cell-free assay", "method": "competition with immobilised ligand", "concentration": "1 µM", "endpoint": "remaining binding", "value": "95%"}
{"Compound": "Cc1nn(C)cc1-c1nc2c(N3CCN(Cc4ccc(Cl)cc4)CC3)c(Cl)cnc2[nH]1", "effect on": "binding", "method": "competition with immobilised ligand", "concentration": "1 µM", "endpoint": "remaining binding", "value": "100%"}
